Experimental findings from ChEMBL document CHEMBL1157295, “Polyacylated oligosaccharides from medicinal Mexican morning glory species as antibacterials and inhibitors of multidrug resistance in Staphylococcus aureus” (2006) are described below.

In brackets after ≈: the same amount, converted by molar mass.

What all share (format): functional
For assay [1], the system named is Staphylococcus aureus. Description: Antimicrobial activity against Staphylococcus aureus ATCC 25923 by standard microdilution method. In a few lines:
(§1)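 Broth microdilution per NCCLS guidelines, at least in duplicate, in cation-adjusted Mueller-Hinton broth (20 mg/L Ca2+, 10 mg/L Mg2+). Strains were grown first on nutrient agar. Inoculum of 5 × 10^5 cfu was set in 0.9% saline against a McFarland standard. Compounds were dissolved in DMSO and given as 2-fold serial dilutions, final 1–512 µg/mL, with at most 3.125% v/v DMSO. MIC is the lowest concentration showing no visible growth.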

Assay [2] deals with Staphylococcus aureus. Description: Antimicrobial activity against TetK multidrug efflux pump possessing Staphylococcus aureus XU-212 by standard microdilution method. The gist of the method: as §1
Assay [3] relates to Staphylococcus aureus. Description: Antimicrobial activity against epidemic methicillin-resistant Staphylococcus aureus 15 by standard microdilution method. The gist of the method:
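Broth microdilution following NCCLS guidelines, at least in duplicate, against EMRSA-15 (mecA) precultured on nutrient agar. Medium was cation-adjusted Mueller-Hinton broth with 20 mg/L Ca2+ and 10 mg/L Mg2+. Inoculum was 5 × 10^5 cfu in 0.9% saline, set against a McFarland standard. Compounds were dissolved in DMSO (final ≤3.125% v/v) and tested at 1–512 µg/mL in 2-fold series. MIC was the lowest concentration with no visible growth.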

For assay [4], the system named is Staphylococcus aureus. In words: Antimicrobial activity against Staphylococcus aureus ATCC 6538.
Assay [5] concerns Mycobacterium tuberculosis. In words: Antimicrobial activity against Mycobacterium tuberculosis.

Take `CCCCC[C@H]1CCCCCCCCCC(=O)O[C@H]2[C@H](O)[C@@H](CO)O[C@@H](O[C@H]3[C@H](O1)O[C@H](C)[C@H](O)[C@@H]3O)[C@@H]2O[C@@H]1O[C@@H](C)[C@H](OC(=O)[C@@H](C)CC)[C@@H](O[C@@H]2O[C@@H](C)[C@H](O)[C@@H](O)[C@H]2O)[C@H]1OC(=O)[C@@H](C)CC` [TRICOLORIN A]: the MIC turned out to be 16 µg/mL (≈ 15.6 µM) against Staphylococcus aureus [1]; 8 µg/mL (≈ 7.82 µM) against Staphylococcus aureus [2]; 4 µg/mL (≈ 3.91 µM) in the assay on Staphylococcus aureus [3]; 1 µg/mL (≈ 0.977 µM) with Staphylococcus aureus [4]; 16 µg/mL (≈ 15.6 µM) in assay [5].
As to `CCCCC[C@H]1CCCCCCCCCC(=O)O[C@H]2[C@H](O)[C@@H](CO)O[C@@H](O[C@H]3[C@H](O1)O[C@H](C)[C@H](O)[C@@H]3O)[C@@H]2O[C@@H]1O[C@@H](C)[C@H](OC(=O)C(C)C)[C@@H](O[C@@H]2O[C@@H](C)[C@H](O)[C@@H](O)[C@H]2O)[C@H]1OC(=O)[C@@H](C)CC` [TRICOLORIN B], the minimal inhibitory concentration (MIC) in the assay with Staphylococcus aureus [1] was 32 µg/mL (≈ 31.7 µM); in the assay with Staphylococcus aureus [2], 16 µg/mL (≈ 15.9 µM); in the assay with Staphylococcus aureus [3], 16 µg/mL (≈ 15.9 µM); against Staphylococcus aureus [4] it was 1 µg/mL (≈ 0.991 µM); in assay [5], 16 µg/mL (≈ 15.9 µM).
Turning to `CCCCC[C@H]1CCCCCCCCCC(=O)O[C@H]2[C@H](O)[C@@H](CO)O[C@@H](O[C@H]3[C@H](O1)O[C@H](C)[C@H](O)[C@@H]3O)[C@@H]2O[C@@H]1O[C@@H](C)[C@H](OC(=O)[C@H](C)[C@@H](C)O)[C@@H](O[C@@H]2O[C@@H](C)[C@H](O)[C@@H](O)[C@H]2O)[C@H]1OC(=O)[C@@H](C)CC` [TRICOLORIN C], the minimal inhibitory concentration (MIC) with Staphylococcus aureus [1] worked out at 32 µg/mL (≈ 30.8 µM); in the assay on Staphylococcus aureus [2], 16 µg/mL (≈ 15.4 µM); with Staphylococcus aureus [3], 32 µg/mL (≈ 30.8 µM); in the assay on Staphylococcus aureus [4], 1 µg/mL (≈ 0.962 µM); in assay [5] it was 16 µg/mL (≈ 15.4 µM).
Take `CCCCC[C@H]1CCCCCCCCCC(=O)OC[C@H]2O[C@@H](O[C@H]3[C@H](O1)O[C@H](C)[C@H](O)[C@@H]3O)[C@H](O[C@@H]1O[C@@H](C)[C@H](OC(=O)[C@@H](C)CC)[C@@H](O[C@@H]3O[C@@H](C)[C@H](O)[C@@H](O)[C@H]3O)[C@H]1OC(=O)[C@@H](C)CC)[C@@H](O)[C@@H]2O` [TRICOLORIN D]: the MIC amounted to 16 µg/mL (≈ 15.6 µM) against Staphylococcus aureus [1]; 32 µg/mL (≈ 31.3 µM) with Staphylococcus aureus [2]; 32 µg/mL (≈ 31.3 µM) against Staphylococcus aureus [3]; 1 µg/mL (≈ 0.977 µM) against Staphylococcus aureus [4]; 16 µg/mL (≈ 15.6 µM) in assay [5].
As for `CCCCC[C@H]1CCCCCCCCCC(=O)O[C@H]2[C@H](O)[C@@H](CO)O[C@@H](O[C@H]3[C@H](O1)O[C@H](C)[C@@H](O)[C@@H]3O)[C@@H]2O[C@@H]1O[C@@H](C)[C@H](OC(=O)[C@@H](C)CC)[C@@H](O[C@@H]2O[C@@H](C)[C@H](O)[C@@H](O)[C@H]2O)[C@H]1OC(=O)[C@@H](C)CC` [TRICOLORIN E], the MIC came to 16 µg/mL (≈ 15.6 µM) in the assay with Staphylococcus aureus [1]; 8 µg/mL (≈ 7.82 µM) against Staphylococcus aureus [2]; 8 µg/mL (≈ 7.82 µM) with Staphylococcus aureus [3]; 1 µg/mL (≈ 0.977 µM) against Staphylococcus aureus [4]; 16 µg/mL (≈ 15.6 µM) in assay [5].
